Test [1] can be described thus: Evaluated for minimum inhibitory concentration against […] bacteria […] SV-1. It counts as functional. Summed up:
(§1)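 Broth microdilution MIC by standard technique. Values come from duplicate experiments and are stated as accurate to ±50%.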

A further test has as its system Enterococcus faecalis. In words: Evaluated for minimum inhibitory concentration against gram-positive bacteria Staphylococcus faecalis MGH-2.
For test [2], the system named is Escherichia coli. In words: In vivo protective dose for mouse protection assay in Escherichia coli Vogel after peroral administration. Format: functional. The conditions noted are these: po, read-out: PD50. Summed up:
(§2)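 Female Charles River CD-1 mice were given an acute, lethal, systemic infection. A single dose of compound was given at the time of challenge, by the route stated in the line, with 16 animals per dose level. The read-out is the median protective dose (PD50, mg/kg). Per the footnote, values come from 16 animals per test, with a mean variation of ±34%.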

Test [3] concerns Staphylococcus aureus. As to the kind of experiment: Evaluated for minimum inhibitory concentration against […] bacteria Staphylococcus aureus UC-76. It counts as functional. Summed up:
as §1

Another test deals with Klebsiella pneumoniae. In words: Evaluated for minimum inhibitory concentration against gram-negative bacteria Klebsiella pneumoniae MGH-2. Format: functional. Summed up: as §1
For test [4], the system named is Escherichia coli. In words: In vivo protective dose was determined in mouse protection assay in Escherichia coli Vogel after subcutaneous administration. It counts as functional. The conditions noted are these: sc, read-out: PD50. Summed up: as §2
For test [5], the system named is Staphylococcus aureus. In words: Evaluated for minimum inhibitory concentration against […] bacteria Staphylococcus aureus H228. It counts as functional. Summed up:
as §1

Test [6] relates to Escherichia coli. In words: Evaluated for minimum concentration needed to produce linear DNA at an intensity relative to oxolinic acid at 10 mg/mL. by gyrase mediated cleavage of DNA in Escherichia coli 560. Format: functional. The conditions noted are these: read-out: MIC.
In the next test the test system is Enterobacter cloacae. In words: Evaluated for minimum inhibitory concentration against gram-negative bacteria Enterobacter cloacae HA 2646. It counts as functional.
In test [7] the test system is Pseudomonas aeruginosa. In words: Evaluated for minimum inhibitory concentration against gram-negative bacteria Pseudomonas aeruginosa UI-18.
The test system of test [8] is Escherichia coli. In words: Evaluated for minimum inhibitory concentration against gram-negative bacteria Escherichia coli Vogel. Format: functional. Summed up:
as §1

A further test deals with Pseudomonas. In words: Evaluated for minimum inhibitory concentration against gram-negative bacteria Pseudomonas rettgeri H1771. Format: functional. Summed up:
as §1

For another test, the system named is Streptococcus pyogenes. As to the kind of experiment: Evaluated for minimum inhibitory concentration against gram-positive bacteria Streptococcus pyogenes C203.
Test [9] has as its system Pseudomonas aeruginosa. As to the kind of experiment: Evaluated for minimum inhibitory concentration against gram-negative bacteria Pseudomonas aeruginosa UI-18. Format: functional. Summed up:
as §1

The subject of test [10] is Escherichia coli. As to the kind of experiment: `Evaluated for minimum concentration needed to produce linear DNA at an intensity relative to oxolinic acid at 10 mg/mL. by gyrase mediated cleavage of DNA in Escherichia coli 560. It counts as functional. Summed up: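 DNA gyrase isolated from Escherichia coli. The read-out is the minimum drug concentration (μg/mL) that induces gyrase-mediated DNA cleavage, giving linear DNA at an intensity relative to oxolinic acid at 10 mg/mL.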

Structures are written as SMILES. In brackets after ≈: the same amount, converted by molar mass.

What is called MIC is the lowest concentration found to suppress growth. A low value points to greater potency. On to `CN1CCC2(CCN(c3c(F)cc4c(=O)c(C(=O)O)cn(C5CC5)c4c3F)C2)C1` (stereo unspecified), for which the MIC in test [1] amounted to 0.05 µg/mL (≈ 0.124 µM); in the test on Enterococcus faecalis it was 0.1 µg/mL (≈ 0.248 µM); in the test with Staphylococcus aureus [3], 0.013 µg/mL (≈ 0.0322 µM); against Klebsiella pneumoniae it was 0.1 µg/mL (≈ 0.248 µM); in the test on Staphylococcus aureus [5] it was 0.25 µg/mL (≈ 0.62 µM); against Enterobacter cloacae it was 0.05 µg/mL (≈ 0.124 µM). Further, the MIC in the test with Pseudomonas aeruginosa [7] amounted to 0.8 µg/mL (≈ 1.98 µM); against Escherichia coli [8], 0.05 µg/mL (≈ 0.124 µM); in the test with Pseudomonas, 0.2 µg/mL (≈ 0.496 µM); in the test with Streptococcus pyogenes, 0.05 µg/mL (≈ 0.124 µM). Also, the ED50 was determined as 5 mg/kg with Escherichia coli [2] and 2 mg/kg in the test on Escherichia coli [4]. Further, the minimum concentration for gyrase-mediated DNA cleavage in the test on Escherichia coli [6] came out at 0.5 µg/mL.

Regarding `CCN1CCC2(CCN(c3nc4c(cc3F)c(=O)c(C(=O)O)cn4CC)C2)C1` (stereo unspecified), the MIC in test [1] was 1.6 µg/mL (≈ 4.12 µM); with Pseudomonas aeruginosa [9], 3.1 µg/mL (≈ 7.98 µM); against Enterococcus faecalis it was 0.8 µg/mL (≈ 2.06 µM); with Staphylococcus aureus [3], 0.2 µg/mL (≈ 0.515 µM); in the test on Klebsiella pneumoniae, 0.4 µg/mL (≈ 1.03 µM); with Escherichia coli [10], 5 µg/mL (≈ 12.9 µM). Also, the minimum inhibitory concentration (MIC) is 0.4 µg/mL (≈ 1.03 µM) against Staphylococcus aureus [5]; 1.6 µg/mL (≈ 4.12 µM) against Enterobacter cloacae; 0.4 µg/mL (≈ 1.03 µM) in the test on Escherichia coli [8]; 6.3 µg/mL (≈ 16.2 µM) in the test with Pseudomonas; 1.6 µg/mL (≈ 4.12 µM) in the test with Streptococcus pyogenes. Moreover, the values for the ED50 in the test with Escherichia coli [2] and with Escherichia coli [4] were 10.3 mg/kg and 15 mg/kg, respectively.

These data come from ChEMBL document CHEMBL1125136, “Quinolone antibacterial agents substituted at the 7-position with spiroamines. Synthesis and structure-activity relationships” (1990).
